Assay results taken from ChEMBL document CHEMBL1153726, “Synthesis and anticancer activity of sclerophytin-inspired hydroisobenzofurans” (Bioorg Med Chem Lett, 2009).

Experiments:
Assay type in all cases: functional
U-251 = assay: Growth inhibition of human U251 cells at 10 nM after 96 hrs by MTT assay; design: scale not given: the % may be the effect or the level left
NCI-H226 [1] = assay: Growth inhibition of human NCI-H226 cells after 96 hrs by MTT assay; conditions: NCI-H226, 96 h
In short: (§1)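 Run in the NCI 60 human tumour cell line panel as a five-dose assay. GI50 and LC50 were reported for each cell line.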

PC-3 [2] = assay: Growth inhibition of human PC3 cells at 10 uM after 96 hrs by MTT assay; design: scale not given: the % may be the effect or the level left
UO-31 = assay: Growth inhibition of human UO31 cells at 1 nM after 96 hrs by MTT assay; design: scale not given: the % may be the effect or the level left
Malme-3M [3] = assay: Growth inhibition of human MALME-3M cells at 10 nM after 96 hrs by MTT assay; design: scale not given: the % may be the effect or the level left
TK-10 = assay: Growth inhibition of human TK10 cells at 1 uM after 96 hrs by MTT assay; design: scale not given: the % may be the effect or the level left
HCT-116 [4] = assay: Growth inhibition of human HCT116 cells at 100 nM after 96 hrs by MTT assay; design: scale not given: the % may be the effect or the level left
A498 = assay: Growth inhibition of human A498 cells at 10 uM after 96 hrs by MTT assay; design: scale not given: the % may be the effect or the level left
MOLT-4 = assay: Growth inhibition of human MOLT4 cells at 10 nM after 96 hrs by MTT assay; design: scale not given: the % may be the effect or the level left
MDA-MB-435 = assay: Growth inhibition of human MDA-MB-435 cells at 10 nM after 96 hrs by MTT assay; design: scale not given: the % may be the effect or the level left
NCI-H23 = assay: Growth inhibition of human NCI-H23 cells at 10 uM after 96 hrs by MTT assay; design: scale not given: the % may be the effect or the level left
OVCAR-8 = assay: Growth inhibition of human OVCAR8 cells at 10 uM after 96 hrs by MTT assay; design: scale not given: the % may be the effect or the level left
MDA-MB-468 [5] = assay: Growth inhibition of human MDA-MB-468 cells at 100 nM after 96 hrs by MTT assay; design: scale not given: the % may be the effect or the level left
IGROV-1 = assay: Growth inhibition of human IGROV1 cells at 100 nM after 96 hrs by MTT assay; design: scale not given: the % may be the effect or the level left
Malme-3M [6] = assay: Growth inhibition of human MALME-3M cells at 1 uM after 96 hrs by MTT assay; design: scale not given: the % may be the effect or the level left
SF-268 = assay: Growth inhibition of human SF268 cells at 10 uM after 96 hrs by MTT assay; design: scale not given: the % may be the effect or the level left
NCI-H322M = assay: Growth inhibition of human NCI-H322M cells at 10 nM after 96 hrs by MTT assay; design: scale not given: the % may be the effect or the level left
HCC 2998 [7] = assay: Growth inhibition of human HCC2998 cells at 10 nM after 96 hrs by MTT assay; design: scale not given: the % may be the effect or the level left
SK-MEL-5 [8] = assay: Growth inhibition of human SK-MEL-5 cells at 10 nM after 96 hrs by MTT assay; design: scale not given: the % may be the effect or the level left
HCT-116 [9] = assay: Growth inhibition of human HCT116 cells at 1 nM after 96 hrs by MTT assay; design: scale not given: the % may be the effect or the level left
MDA-MB-468 [10] = assay: Growth inhibition of human MDA-MB-468 cells at 1 nM after 96 hrs by MTT assay; design: scale not given: the % may be the effect or the level left
Malme-3M [11] = assay: Growth inhibition of human MALME-3M cells after 96 hrs by MTT assay; in short: as §1
SF-295 [12] = assay: Growth inhibition of human SF295 cells after 96 hrs by MTT assay; conditions: SF-295, 96 h
In short: (§2)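 Tested in the NCI 60-cell-line panel in five-dose format; GI50 and LC50 values reported for each cell line.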

A549 [13] = assay: Growth inhibition of human A549 cells after 96 hrs by MTT assay; conditions: A549, 96 h
MDA-MB-231 = assay: Growth inhibition of human MDA-MB-231 cells at 1 nM after 96 hrs by MTT assay; design: scale not given: the % may be the effect or the level left
OVCAR-5 = assay: Growth inhibition of human OVCAR5 cells after 96 hrs by MTT assay; conditions: OVCAR-5, 96 h; in short: as §2
HCC 2998 [14] = assay: Growth inhibition of human HCC2998 cells at 1 nM after 96 hrs by MTT assay; design: scale not given: the % may be the effect or the level left
HCT-116 [15] = assay: Growth inhibition of human HCT116 cells at 1 uM after 96 hrs by MTT assay; design: scale not given: the % may be the effect or the level left
SK-MEL-28 = assay: Growth inhibition of human SK-MEL-28 cells after 96 hrs by MTT assay; conditions: SK-MEL-28, 96 h; in short: as §2
NCI-H226 [16] = assay: Growth inhibition of human NCI-H226 cells at 1 uM after 96 hrs by MTT assay; design: scale not given: the % may be the effect or the level left
RXF 393 = assay: Growth inhibition of human RXF393 cells after 96 hrs by MTT assay; conditions: RXF 393, 96 h; in short: as §2
OVCAR-3 = assay: Growth inhibition of human OVCAR-3 cells at 100 nM after 96 hrs by MTT assay; design: scale not given: the % may be the effect or the level left
MDA-MB-468 [17] = assay: Growth inhibition of human MDA-MB-468 cells at 10 nM after 96 hrs by MTT assay; design: scale not given: the % may be the effect or the level left
HCT-15 = assay: Growth inhibition of human HCT15 cells at 1 nM after 96 hrs by MTT assay; design: scale not given: the % may be the effect or the level left
SF-295 [18] = assay: Growth inhibition of human SF295 cells at 1 nM after 96 hrs by MTT assay; design: scale not given: the % may be the effect or the level left
A549 [19] = assay: Growth inhibition of human A549 cells at 10 nM after 96 hrs by MTT assay; design: scale not given: the % may be the effect or the level left
PC-3 [20] = assay: Growth inhibition of human PC3 cells at 1 nM after 96 hrs by MTT assay; design: scale not given: the % may be the effect or the level left
SK-MEL-5 [21] = assay: Growth inhibition of human SK-MEL-5 cells after 96 hrs by MTT assay; conditions: SK-MEL-5, 96 h; in short: as §2
LOX IMVI = assay: Growth inhibition of human LOXIMVI cells at 10 nM after 96 hrs by MTT assay; design: scale not given: the % may be the effect or the level left
[22] = read-out: LC50 (the source's name)
[23] = read-out: Log10GI50 (converted)
[24] = read-out: Log10LC50 (converted)

Structure (SMILES): C=C(C)[C@H]1CC=C(C)C2=CO[C@@H](c3ccccc3F)[C@@H]21
- Activity (U-251): 94%
- GI50 (NCI-H226 [1]; read-out: GI50): 3.82 µM
- CC50 (NCI-H226 [1]; [22]): 50.6 µM
- GI50 (NCI-H226 [1]; [23]): 3.8 µM
- CC50 (NCI-H226 [1]; [24]): 50.1 µM
- TGI (NCI-H226 [1]; read-out: Log10TGI (converted)): 19.1 µM
- TGI (NCI-H226 [1]; read-out: TGI): 18.9 µM
- Activity (PC-3 [2]): 22.47%
- Activity (UO-31): 89%
- Activity (Malme-3M [3]): 88%
- Activity (TK-10): 48%
- Activity (HCT-116 [4]): 82%
- Activity (A498): 104.48%
- Activity (MOLT-4): 100%
- Activity (MDA-MB-435): 83%
- Activity (NCI-H23): 95.4%
- Activity (OVCAR-8): 94.8%
- Activity (MDA-MB-468 [5]): 57%
- Activity (IGROV-1): 83%
- Activity (Malme-3M [6]): 19%
- Activity (SF-268): 105.37%
- Activity (NCI-H322M): 84%
- Activity (HCC 2998 [7]): 89%
- Activity (SK-MEL-5 [8]): 88%
- Activity (HCT-116 [9]): 102%
- Activity (MDA-MB-468 [10]): 93%
- GI50 (Malme-3M [11]; read-out: GI50): 2.78 µM
- CC50 (Malme-3M [11]; [22]): 43.8 µM
- GI50 (Malme-3M [11]; [23]): 2.75 µM
- CC50 (Malme-3M [11]; [24]): 43.7 µM
- TGI (Malme-3M [11]; read-out: Log10TGI (converted)): 15.1 µM
- TGI (Malme-3M [11]; read-out: TGI): 15.1 µM
- GI50 (SF-295 [12]; read-out: GI50): 4.49 µM
- CC50 (SF-295 [12]; [22]): 45.7 µM
- GI50 (SF-295 [12]; [23]): 4.47 µM
- CC50 (SF-295 [12]; [24]): 45.7 µM
- TGI (SF-295 [12]; read-out: Log10TGI (converted)): 17.4 µM
- TGI (SF-295 [12]; read-out: TGI): 17.6 µM
- GI50 (A549 [13]; read-out: GI50): 6.17 µM
- CC50 (A549 [13]; [22]): > 100 µM
- GI50 (A549 [13]; [23]): 6.17 µM
- CC50 (A549 [13]; [24]): > 100 µM
- TGI (A549 [13]; read-out: Log10TGI (converted)): 30.2 µM
- TGI (A549 [13]; read-out: TGI): 30.1 µM
- Activity (MDA-MB-231): 101%
- GI50 (OVCAR-5; read-out: GI50): 23.6 µM
- LC50 (50% lethal concentration) (OVCAR-5; read-out: LC50): 72.3 µM
- GI50 (OVCAR-5; [23]): 23.4 µM
- LC50 (50% lethal concentration) (OVCAR-5; [24]): 72.4 µM
- TGI (OVCAR-5; read-out: Log10TGI (converted)): 41.7 µM
- TGI (OVCAR-5; read-out: TGI): 41.3 µM
- Activity (HCC 2998 [14]): 86%
- Activity (HCT-116 [15]): 15%
- GI50 (SK-MEL-28; read-out: GI50): 10.5 µM
- CC50 (SK-MEL-28; [22]): 47.1 µM
- GI50 (SK-MEL-28; [23]): 10.5 µM
- CC50 (SK-MEL-28; [24]): 46.8 µM
- TGI (SK-MEL-28; read-out: Log10TGI (converted)): 22.4 µM
- TGI (SK-MEL-28; read-out: TGI): 22.2 µM
- Activity (NCI-H226 [16]): 32%
- GI50 (RXF 393; read-out: GI50): 7 µM
- CC50 (RXF 393; [22]): 64.7 µM
- GI50 (RXF 393; [23]): 6.92 µM
- CC50 (RXF 393; [24]): 64.6 µM
- TGI (RXF 393; read-out: Log10TGI (converted)): 24 µM
- TGI (RXF 393; read-out: TGI): 23.9 µM
- Activity (OVCAR-3): 90%
- Activity (MDA-MB-468 [17]): 79%
- Activity (HCT-15): 94%
- Activity (SF-295 [18]): 96%
- Activity (A549 [19]): 89%
- Activity (PC-3 [20]): 95%
- GI50 (SK-MEL-5 [21]; read-out: GI50): 2.48 µM
- CC50 (SK-MEL-5 [21]; [22]): 38.6 µM
- GI50 (SK-MEL-5 [21]; [23]): 2.51 µM
- CC50 (SK-MEL-5 [21]; [24]): 38.9 µM
- TGI (SK-MEL-5 [21]; read-out: Log10TGI (converted)): 14.8 µM
- TGI (SK-MEL-5 [21]; read-out: TGI): 14.9 µM
- Activity (LOX IMVI): 91%
